Experimental findings from PubChem BioAssay AID492951 (Molecular Libraries Program, Specialized Chemistry Center, …, 2010) are described below.

Unmarked numbers belong to inactive results. Active and inactive are the calls of the source.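 How the source made its calls: active means inhibition above 10%; inactive means the rest.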

The inhibition is the relative decrease from the control value, in per cent.

The target of this experiment is Hexokinase-4 (Homo sapiens) (UniProt P35557). The experiment is described as follows: hGlck enzyme activity off-target inhibitors – biochemical, recombinant hGlck, counter-screen for TbHK1 inhibitor project (AID 492951). The settings on record: G6PDH-coupled NADH absorbance 340 nm, at 10 µM; stronger effect = higher value. In outline: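 Test system: recombinant human glucokinase, G6PDH-coupled; Medium: pH 7.9 TEA buffer, MgCl2, NAD+; Also added: 20 mM glucose as reaction starter, plus 1 mM ATP; Compound dosing: single final test compound dose of 10 µM; Schedule: 10 min preincubation at room temperature; Measured by: NADH formation by absorbance at 340 nm; Repeats: triplicate.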
Chain of Hexokinase-4 (Homo sapiens) (P35557 whole entry, looked up): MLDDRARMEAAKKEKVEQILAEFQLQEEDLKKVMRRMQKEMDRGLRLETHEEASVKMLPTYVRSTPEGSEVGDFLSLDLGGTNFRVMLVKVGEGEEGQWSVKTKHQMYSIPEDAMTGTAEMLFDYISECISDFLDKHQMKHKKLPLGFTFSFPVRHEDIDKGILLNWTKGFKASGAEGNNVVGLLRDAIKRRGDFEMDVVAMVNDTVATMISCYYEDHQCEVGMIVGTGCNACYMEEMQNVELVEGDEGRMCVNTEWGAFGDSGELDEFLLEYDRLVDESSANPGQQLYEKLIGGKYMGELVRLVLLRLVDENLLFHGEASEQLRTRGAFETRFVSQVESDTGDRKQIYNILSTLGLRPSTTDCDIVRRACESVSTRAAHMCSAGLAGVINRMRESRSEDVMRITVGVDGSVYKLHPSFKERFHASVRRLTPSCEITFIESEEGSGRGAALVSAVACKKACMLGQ
On the technique in general: The purpose of a counterscreen is to sort out artefacts and off-target activity.
Take `O=c1c2ccccc2sn1-c1cccc(Cl)c1`: the inhibition is 34.9% (active).
The same measure, in the same setting: next, `O=C(Cn1sc2ccccc2c1=O)Nc1ccc(I)cc1`: 36.2% (active).
Take `O=c1c2ccccc2on1-c1ccccc1`: the outcome was inactive.
In the case of `CC(C)c1cccc(C(=O)Nc2cc(Cl)ccc2C(=O)O)c1`, the result was inactive.
In the case of `COc1ccc(C(=O)Nc2cc(Cl)ccc2[N+](=O)[O-])cc1`, the result was inactive.
With `O=C(Cn1sc2ccccc2c1=O)Nc1ccccc1Cl`, the result was inactive.
With `CN(C)c1cccc(NC(=O)Cn2sc3ccccc3c2=O)c1`, the inhibition was 16.7% (active).
For `CC(C)(C)c1ccc(C(=O)Nc2c(C(=O)O)ccc(Cl)c2Cl)cc1`, the result was inactive.
Regarding `O=c1cc(-c2ccccc2)sn1-c1ccccc1`, the result was inactive.
Regarding `O=C(Cn1sc2ccccc2c1=O)NC1CCCCC1`, the inhibition was 8.01%.
Consider `Cc1ccccc1NC(=O)Cn1sc2ccccc2c1=O`, for which the result was inactive.
With `CC(C(=O)Nc1ccccc1)n1sc2ccccc2c1=O` (stereo not drawn), the inhibition was 9.6%.
Consider `O=C(Cn1sc2ccccc2c1=O)Nc1ccccc1F`, for which the result was inactive.
Turning to `COc1ccc(-c2nc3c(Cl)c(Cl)ccc3c(=O)o2)cc1`, the inhibition is 9.2%.
Regarding `O=C1c2ccccc2S(=O)N1c1ccc(Cl)cc1` (stereo not drawn), the inhibition is 37.2% (active).
As for `O=C(Cn1sc2ccccc2c1=O)Nc1ccc(F)cc1`, the inhibition was 1.7%.
Regarding `O=C(Nc1cc(Cl)ccc1C(=O)O)c1ccc(-c2ccccc2)cc1`, the inhibition is 27.6% (active).
`Cn1sc(=O)c2ccccc21`: the inhibition was 56.2% (active).
For `O=C(Nc1cc(Cl)ccc1C(=O)O)c1ccccc1`, the outcome was inactive.
In the case of `CC(=O)Nc1ccc2c(=O)n(-c3ccccc3)sc2c1`, the result was inactive.
On to `CCC(C)(C)c1ccc(C(=O)Nc2cc(Cl)ccc2C(=O)O)cc1`, for which the inhibition is 26% (active).
With `O=c1c2ccccc2sn1-c1ccc(Cl)cc1`, the inhibition was 35.6% (active).
Take `CN(C)c1ccc(C(=O)Nc2cc(Cl)ccc2C(=O)O)cc1`: the outcome was inactive.
On the same count and under the same terms, next, `CC(C)(C)c1ccc(C(=O)Nc2cc(Cl)ccc2O)cc1`: “inactive”.
On the same count and under the same terms, next, `COc1ccc(C(=O)Nc2cc(C(=O)O)ccc2Cl)cc1`: “inactive”.
Regarding `O=C(Nc1cc(Cl)ccc1C(=O)O)c1ccc(I)cc1`, the inhibition was 22.9% (active).
`O=c1c2ccccc2sn1-c1ccccc1F`: the inhibition was 28.9% (active).
As to `N#Cc1ccc2c(=O)n(-c3ccccc3)sc2c1`, the inhibition was 54% (active).
On the same count and under the same terms, in the case of `O=C(Nc1cc(Cl)ccc1C(=O)O)c1ccc(C2CCCC2)cc1` it was 21.1% (active); in that of `COc1ccc(C(=O)Nc2cc(Cl)ccc2C(=O)O)cc1`, 7.8%.
Regarding `O=C(Cn1sc2ccccc2c1=O)Nc1ccccc1`, the inhibition is 7.03%.
For the compound `COc1ccc(-c2cc3ccccc3[nH]2)cc1`, the inhibition is 30.3% (active).
Still for that read-out and setting: next, `CCCc1ccc(C(=O)Nc2cc(Cl)ccc2C(=O)O)cc1`: 16.8% (active).
Regarding `O=C(Nc1cc(Cl)ccc1C(=O)O)c1ccc(Cc2ccccc2)cc1`, the result was inactive.
`C=C(C)c1ccc(C(=O)Nc2cc(Cl)ccc2C(=O)O)cc1`: the inhibition was 25.9% (active).
Regarding `Cc1ccc(C(=O)Nc2cc(Cl)ccc2C(=O)O)cc1C`, the result was inactive.
Take `O=C(Cn1sc2cc(F)ccc2c1=O)Nc1ccccc1`: the inhibition was 39.6% (active).
Take `COc1ccc(C(=O)O)c(NC(=O)c2ccc(Cl)cc2)c1`: the inhibition was 15.8% (active).
